In ChEMBL document CHEMBL4513216, “Probing the Open Global Health Chemical Diversity Library for Multistage-Active Starting Points for Next-Generation Antimalarials” (ACS Infect Dis, 2020):

Assay: Toxicity liver stage against HepG2, at 10uM
Format: cell-based
Design: test concentration 10 uM, cell line HepG2-A16-CD81EGFP
Settings: human, HepG2-A16-CD81EGFP cells; read-out: INHIBITION
Procedure, shortened: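 Uninfected HepG2-A16-CD81EGFP cells, 3 × 10^3 per well, 1536-well, plated on prespotted compound at 10 μM final, parasite-free screening media added to match infected plates; puromycin 10 μM positive, DMSO 0.5% negative; run in parallel with 48 h PbLuc assay at 37 °C, 5% CO2; viability by CellTiter-Glo luminescence, normalized to controls.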

Point of comparison: `CC1(C)CN(C(=O)c2cc(F)cc3[nH]cnc23)CCS1`, cytotoxicity at 10 µM -7.36%. Against it:
- COc1ccc(-c2noc(CN3CCCC3Cn3cccn3)n2)cc1 (stereo not given) — higher, 2.88%
- OC(COc1ccc2c(c1)OCO2)CN1CC(n2cccn2)C1 (stereo not given) — higher, -6.17%
- Cc1cc(C)c(CNC(=O)NCC2CCCN2C)c(=O)[nH]1 (stereo not given) — higher, -2.14%
- CC(C)C(C)(C#N)NC(=O)CN1CCCN(Cc2ccccc2F)CC1 (stereo not given) — higher, -5.84%
- CN(C)S(=O)(=O)c1ccc(CNc2ccc(Cl)cn2)cc1 — higher, 7.25%
- c1cnc(-c2cnc(N3CCCCC3)nc2C2CCCO2)cn1 (stereo not given) — higher, -7.16%
- CNC(=O)Nc1cnc2cc(Cl)ccc2c1O — lower, -30%
- O=C(NCc1ccccn1)[C@]12COC[C@H]1CN(Cc1cccnc1)C2 — higher, 5.64%
- CN(C)c1ncccc1NC(=O)COCC1CC1 — higher, -4.69%
- CN(CC(=O)NCCc1cc2ccccc2o1)S(C)(=O)=O — higher, 6.56%
- O=C(C1COCCO1)N1CCN(Cc2ccc3c(c2)CCO3)CC1 (stereo not given) — higher, -5.99%
- CCC(CNS(=O)(=O)c1c[nH]cn1)Oc1ccccc1F (stereo not given) — higher, 7.22%
- Cc1cc(N2CCN(C(=O)Cc3c(C)nc(C)[nH]c3=O)CC2)cc(C)n1 — higher, 9.66%
- CCn1c(CN2CCCC2)nnc1C1CCN(Cc2ccc(C)o2)CC1 — lower, -14.8%
- CCc1cnc(CN(C)C(=O)NC2CCN(c3ccccc3)C2)s1 (stereo not given) — higher, -2.12%
- Cc1ccc(-c2nc(CN3CCN(CC(=O)N(C)C)CC3)cs2)o1 — lower, -22%
- COc1ccc2c(c1)C1(CCN(Cc3ccncc3)CC1)N(C)CC2 — lower, -14.2%
- CN(C)CCn1c2c(ccc1=O)CC(NC(=O)c1cnccn1)CC2 (stereo not given) — higher, -2.4%
- Clc1ccc2[nH]c3c(c2c1)CCCC3c1nn[nH]n1 (stereo not given) — higher, -4.13%
- CC(=O)N1CCCN(c2nccc(-c3c(C)nn(C)c3C)n2)CC1 — higher, 9.21%
- CC(C)n1cnnc1CN(C)C(=O)c1ccccc1-n1cncn1 — higher, -1.49%
- Cc1nc(CN2CC3(CCN(c4ncc(F)cn4)C3)CC2=O)cs1 (stereo not given) — higher, 3.25%
- c1ccc(CN2C[C@H]3CCC[C@@]3(COCC3CC3)C2)nc1 — higher, 1.55%
- CS(=O)(=O)NCc1ccc(NC(=O)CC2=CCCCC2)cc1 — higher, -2.48%
- Cc1c(C(=O)N2CCC(C(=O)c3nc4ccccc4s3)CC2)cnn1C — higher, 6.32%
- CN(C)CCOCC1CN(C(=O)c2cscn2)Cc2ccnn2C1 (stereo not given) — higher, 3.65%
- Fc1cccc(O[C@@H]2C[C@H]3CN(Cc4ccccn4)CCN3C2)c1 — lower, -154%
- CC(Cn1cncc1-c1cnn(Cc2ccccc2)c1)N1CCCCC1 (stereo not given) — higher, 6.58%
- O=C1O[C@@H]2CN(Cc3ccccc3F)C[C@@H]2N1CCCN1CCOCC1 — higher, -4.73%
- COCc1nc(CN(CC(N)=O)C(C)C)cs1 — lower, -8.39%
- CCC(C)c1noc(C2CCN(C(=O)c3cccnc3)CC2)n1 (stereo not given) — lower, -10.7%
- CC(C)c1ccc(-n2nnc(C(=O)O)c2-c2ccccn2)cc1 — higher, 9.18%
- CNc1nnc(SCc2nnc(C(C)(C)C)o2)s1 — higher, -1.05%
- CCc1nc(CN2CCCN(C(=O)c3occc3C)CC2)cs1 — lower, -21.9%
- Cc1cc(C)n(Cc2ccc(-c3noc(C(=O)NCCCO)n3)cc2)n1 — higher, -1.49%
- CCOC(=O)CC(C)Nc1nc(C2CCCC2)nc2c1cnn2C (stereo not given) — lower, -43.1%
- O=C(NCc1ccco1)[C@@]12CCO[C@@H]1CCN(Cc1ccccn1)C2 — higher, 0.109%
- CC(C)N1CCCC(C(=O)NC(C)(C)c2nnc(N)s2)C1 (stereo not given) — higher, -2.4%
- Cc1nnc2n1CCN(C(=O)c1cn(-c3ccccc3Cl)nn1)C2 — higher, -4.55%
- Nc1nc2c(c(NC(=O)Nc3cccc(Cl)c3)n1)CCCC2 — higher, -2.8%
- CCc1nnc2n1CCN(Cc1csc(-c3ccsc3)n1)C2 — lower, -17.5%
- CN(C)c1ncc(C2Nc3ccccc3C3=NCCCN32)cn1 (stereo not given) — lower, -23.2%
- COc1cc(F)ccc1NC(=O)NCCNC(=O)OC(C)(C)C — higher, -3.97%
- Cc1ccc(CN(CCCN2CCOCC2)Cc2cnn(C)c2)o1 — higher, -1.06%
- Cc1noc(C)c1CN(C)C(=O)c1ccc2c(c1O)OC(C)(C)C2 — higher, -2.92%
- COc1ccc(CNC(=O)CCN2CCOC(C(F)(F)F)C2)cc1 (stereo not given) — higher, 4.3%
- Nc1nccc(C2CCCN2CCc2ccccc2)n1 (stereo not given) — higher, 3.38%
- Cc1nc(CN(C)C(=O)Nc2cccc(COC(C)C)c2C)no1 — higher, 3.95%
- O[C@@H]1C[C@@H](c2nc(-c3ccccc3)no2)N(Cc2ccncc2)C1 — higher, 2.77%
- CCOC(=O)CCNC(=O)N1CCOC(Cc2cccc(OC)c2)C1 (stereo not given) — higher, -1.13%
- CC(C)N1CCCC1c1cc(CO)[nH]n1 (stereo not given) — higher, 6%
- Cc1ccc(C(=O)N2C[C@@H](OCC3CCOCC3)[C@H]3OCCC[C@H]32)o1 — higher, -3.55%
- Cc1nc(CN2CCN(C(=O)c3scnc3C)CC2)cs1 — higher, 0.524%
- CN(C)C[C@H]1OC[C@@H]2CCN(C(=O)Cc3cccs3)C[C@@H]21 — higher, 7.13%
- Cn1cnc(-c2nc(C(=O)NC3CC3)c3ccccn23)c1 — lower, -114%
- CCC(C)N(Cc1cccnc1)Cc1ccc2c(c1)OCCO2 (stereo not given) — higher, -2.83%
- Cc1nc[nH]c1C(=O)NCc1cccnc1N(C)C1CCCCC1 — higher, -4.12%
- Cc1cc(C(=O)NC(C)Cc2cccc(Cl)c2)n(C)n1 (stereo not given) — higher, 10.9%
- OCCOCc1ncn2c1CN(Cc1cccs1)CCC2 — lower, -82.9%
- CCC(NCc1cc[nH]n1)c1nc(C(F)(F)F)cs1 (stereo not given) — higher, 6.12%
- Nc1cc(C(=O)N2C[C@@H]3CC[C@H]2CN(Cc2cccnc2)C3)ccn1 — higher, 0.624%
- Cc1cnn(C2CCCN(C(=O)c3ccc(C(N)=O)cn3)C2)c1 (stereo not given) — higher, -7.35%
- CN1CCCC(N(C)S(=O)(=O)c2cccc3ncccc23)C1 (stereo not given) — higher, -6.46%
- CS(=O)(=O)CCCSc1n[nH]c(-c2ccc3c(c2)CCC3)n1 — higher, -0.0422%
- Cc1cc(N2CCc3c(ncn3C)C2)nc(N)n1 — lower, -7.93%
- Cc1noc(C)c1CN1CCC2(CC1)CC(Oc1cccnc1)CO2 (stereo not given) — higher, 17.8%
- Cn1cc(CN2CCC(Cn3cc(-c4ccccc4)nn3)CC2)cn1 — higher, 9.47%
- O=C(c1cccnc1-n1cncn1)N1CCc2ccccc2C1 — lower, -13.9%
- CC(=O)c1ccc(C(=O)N(C)Cc2nc(-c3ccccn3)no2)s1 — higher, 2.45%
- O=C(CC1CC1)N[C@@H]1CN(c2ncccn2)C[C@@H]2CCCO[C@@H]21 — higher, 9.87%
- COc1ncccc1C(=O)N1CC[C@H]2C[C@@H](c3nccs3)O[C@@H]2C1 — higher, -0.123%
- COCCN1C(=O)CCC12CCC(NCc1ccc(OC)cc1)CC2 (stereo not given) — higher, 11.5%
- CN1CCC2(CC1)CNC(=O)c1ccccc1O2 — higher, -1.24%
- Cc1nc(N(C)C)nc(C)c1NC(=O)c1ccco1 — higher, 1.14%
- Oc1ccc(-c2c(-c3ccccc3)ncn2C[C@H]2CCCN2)cc1 — higher, 17.5%
- CC(C)(C)C(=O)N1CCC(n2cc(C3(O)CCCC3)nn2)CC1 — higher, 3.15%
- Cc1nnc(CN(C)C2CCN(CCc3cccs3)C2)n1C (stereo not given) — higher, -3.67%
- O=C(C1CCN(Cc2nc(-c3ccco3)no2)CC1)N1CCCC1 — higher, -3.4%
- O=S(=O)(C1CC1)N1CC[C@]2(C[C@H](OCC3CCOCC3)CO2)C1 — higher, 8.64%
- O=C(O)c1cc(S(=O)(=O)Nc2ccc(F)cc2Cl)cc2c1OCCO2 — lower, -8.12%
- O=C1CC(NCc2ccncc2)CN1Cc1cccc(F)c1 (stereo not given) — higher, -7.12%
- O=C(NCC1CCOC1)c1csc(-c2ccc(Cl)cc2)n1 (stereo not given) — lower, -11.6%
- Cc1cnn(CCC(=O)N2CCN(C(=O)C(C)C)[C@@H]3CS(=O)(=O)C[C@@H]32)c1 — higher, 2.47%
- CN1CC(=O)N(c2cccc(F)c2)CC12CCNC2 (stereo not given) — higher, 6.23%
- COc1cccc(CN2CCCCCC2c2cccs2)c1O (stereo not given) — higher, 11.4%
- CN(CC(N)=O)C(=O)c1cn(-c2ccc(Br)cc2)cn1 — higher, 6.85%
- Fc1cccnc1N1CCCC(c2nccs2)C1 (stereo not given) — higher, 1.48%
- CN(C)C[C@@H]1CN(C(=O)c2cc(-c3ccccc3)n[nH]2)C[C@@H]1CO — lower, -19.9%
- CCN(CC)CC[C@H]1CN(C(=O)NC2CCCCC2)CC[C@H]1CC(=O)O — higher, 7.77%
- CCN(CC1CCOC1)C(=O)c1cccnc1N1CCOCC1 (stereo not given) — lower, -10.8%
- CCC(CC)CN1CCC(n2cc(C3CCCC3)nn2)CC1 — higher, 3.92%
- CCOCC1CCN(C(=O)C(c2cccc(F)c2)N(C)C)CC1 (stereo not given) — higher, -4.57%
- CCn1cc(CN2CCCN(C(=O)c3ccc(C)o3)CC2)cn1 — lower, -13.9%
- CNC(=O)C1Cn2ccnc2C2(CCN(CCF)CC2)O1 (stereo not given) — lower, -12.6%
- CCn1c(C2CCNCC2)nn(CCn2cncn2)c1=O — higher, -6.26%
- Cc1cc(C(F)(F)F)nn1CCCNC(=O)C1CCN(S(C)(=O)=O)CC1 — higher, -4.56%
- CC1CCN(CCNC(=O)C2CCN(C(=O)NC(C)C)CC2)CC1 — higher, 8.21%
- CCOc1ccc2nc(CN3CCC(CN)C3)ccc2c1 (stereo not given) — lower, -7.41%
- Cc1csc2c(N3CCNC(C(=O)NCc4cccnc4)C3)ncnc12 (stereo not given) — higher, 1.74%
- CN(Cc1cccc(C(N)=O)c1)c1ncc(C(N)=O)cc1Cl — higher, -3.73%
- Cc1cccc2nc(CN3CCC(Cn4ccnn4)CC3)cc(=O)n12 — higher, 2.62%
- Cc1nc2cc(NC(=O)Cn3ncc(N4CCCC4)cc3=O)ccc2s1 — higher, 2.01%
- CC(=O)N1CCn2c(COCc3csc(C)n3)cnc2C1C (stereo not given) — lower, -12.5%
- Cn1cc(CNCCn2cccn2)c(-c2cccnc2)n1 — higher, -2.34%
- Cc1ccc(-c2cc(N)c(=O)n(CC(=O)NC3CCCCC3)n2)s1 — higher, 2.98%
- O=C(N[C@@H]1CC[C@@H](n2ccnc2)[C@@H]1O)c1cc2c(s1)CCC2 — lower, -12.7%
- CC1CN(CC(=O)NCCc2ccccc2)CCN1c1nccs1 (stereo not given) — higher, -2.79%
- CSCC(=O)N[C@H]1CN(Cc2c(C)noc2C)C[C@@H]1C(C)C — higher, 5.4%
- Cc1cc(CN2CCN(C(=O)c3sccc3C(C)C)CC2)no1 — higher, -0.962%
